# According to PMC5115981 (Cancer chemotherapy and pharmacology, 2016):
# Values joined by “and” are separate entries in the source; they are usually repeats but may differ in a detail not shown here. Identical values can stand only once.
# Tests used:
# [1] = Mouse liver microsome incubation for glucuronide metabolism; type: in vitro ADME; conditions: mouse liver microsomes 0.25 mg/mL, alamethicin, UDPGA
# In short: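 Glucuronidation incubation used microsomes from female heterozygous Foxn1nu/Foxn1+ mouse liver. Mix: 0.1 M phosphate (pH 7.4), 0.25 mg/mL microsomal protein, 25 µg/mL alamethicin, 50 mM Tris-HCl, 10 mM MgCl2 and 1,000 ng/mL drug. A mix without UDPGA served as negative control. Samples were analysed twice: SRM monitoring of the m/z 613 glucuronide channel, then MRM quantitation of parent depletion against a curve in buffer with 0.25 mg/mL BSA. Parent expressed relative to time 0.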
# [2] = Mouse liver microsome incubation; type: in vitro ADME
# In short: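 Microsomes from livers of female heterozygous Foxn1nu/Foxn1+ mice, with protein measured against a BSA standard. Incubations contained 0.5 mg/mL microsomal protein, 1,000 ng/mL drug, […], 0.1 M phosphate (pH 7.4) and <0.1% acetonitrile. Stopped with acetonitrile at 0, 15, 30, 45, 60 and 90 min, in triplicate. A positive control was run at 0 and 90 min. LC-MS used an analogue internal standard and calibrators in buffer with 0.5 mg/mL BSA. Results given as % of 0 min.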
# [3] = test system: pSTAT3 from IL-6 induction in a Cal33 cell line; conditions: read-out: IC50, inhibiting pSTAT3 from IL-6 induction; cited from earlier work
# [4] = Plasma protein binding by rapid equilibrium dialysis; type: in vitro ADME, mouse; conditions: for fraction unbound at 4 h, 1000 ng/mL: mouse, plasma, pH 7.2, plasma protein binding
# In short: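 Rapid equilibrium dialysis with control mouse plasma spiked to 1,000 ng/mL from a DMSO stock (organic <0.1%). Four 200 µL replicates were dialysed against PBS (pH 7.2), shaken at 37 °C for 4 h. Both compartments were quantified by LC-MS/MS against a curve in 1:1 PBS:plasma, with samples diluted to match the matrix. Assay LLQ was 1 ng/mL.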
# [5] = Single dose pharmacokinetics in mice; type: in vivo, mouse
# In short: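 Fasted female heterozygous Foxn1nu/Foxn1+ mice, 3 per time point (5–1440 min), received a single dose by one of three routes: 4.0 mg/kg in 10% Solutol HS IV via tail vein; the same formulation by oral gavage; or 30 mg/kg PO in 1% CMC suspension. Vehicle controls were taken at 5 and 1440 min. Sampling: cardiac-puncture EDTA plasma, tissues including brain, and metabolic-cage urine. Analysis by LC-MS/MS with a deuterated internal standard. Group means underwent non-compartmental analysis; […].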
# [6] = Stability of UPCDC-10205 in mouse plasma; type: in vitro ADME
# In short: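 Assay evaluation in control mouse plasma used QCs at 2.5, 30 and 800 ng/mL. 100 µL samples were spiked with deuterated internal standard, precipitated with acetonitrile, and supernatants dried at 37 °C under nitrogen before positive-ion MRM LC-MS/MS. Recovery and ion suppression were assessed at the 30 ng/mL QC. Also tested: bench stability during sample preparation for 4 h at room temperature, and three −80 °C freeze/thaw cycles.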
# [7] = mouse plasma spiked at 1,000 ng/mL, RED, 37 °C, 4 hours, calculated using the LLQ value (1 ng/mL)
# [8] = female, heterozygous Foxn1nu/Foxn1+, mouse, brain, iv, 4 mg/kg
# [9] = female, heterozygous Foxn1nu/Foxn1+, mouse, brain, po, 4 mg/kg
# [10] = female, heterozygous Foxn1nu/Foxn1+, mouse, brain, po, 30 mg/kg
# [11] = female, heterozygous Foxn1nu/Foxn1+, mouse, kidney, iv, 4 mg/kg
# [12] = female, heterozygous Foxn1nu/Foxn1+, mouse, kidney, po, 4 mg/kg
# [13] = female, heterozygous Foxn1nu/Foxn1+, mouse, kidney, po, 30 mg/kg
# [14] = female, heterozygous Foxn1nu/Foxn1+, mouse, liver, iv, 4 mg/kg
# [15] = female, heterozygous Foxn1nu/Foxn1+, mouse, liver, po, 4 mg/kg
# [16] = female, heterozygous Foxn1nu/Foxn1+, mouse, liver, po, 30 mg/kg
# [17] = female, heterozygous Foxn1nu/Foxn1+, mouse, lung, iv, 4 mg/kg
# [18] = female, heterozygous Foxn1nu/Foxn1+, mouse, lung, po, 4 mg/kg
# [19] = female, heterozygous Foxn1nu/Foxn1+, mouse, lung, po, 30 mg/kg
# [20] = female, heterozygous Foxn1nu/Foxn1+, mouse, muscle, iv, 4 mg/kg
# [21] = female, heterozygous Foxn1nu/Foxn1+, mouse, muscle, po, 30 mg/kg
# [22] = female, heterozygous Foxn1nu/Foxn1+, mouse, plasma, iv, 4 mg/kg
# [23] = female, heterozygous Foxn1nu/Foxn1+, mouse, plasma, po, 4 mg/kg
# [24] = female, heterozygous Foxn1nu/Foxn1+, mouse, plasma, po, 30 mg/kg
# [25] = female, heterozygous Foxn1nu/Foxn1+, mouse, red blood cells (RBC), iv, 4 mg/kg
# [26] = female, heterozygous Foxn1nu/Foxn1+, mouse, red blood cells, po, 4 mg/kg
# [27] = female, heterozygous Foxn1nu/Foxn1+, mouse, skeletal muscle, po, 4 mg/kg
smiles,measurement,setting,value
"COc1ccc(C2=Nn3c(nnc3-c3cc(-c4ccc(Cl)cc4)n[nH]3)SC2C)cc1 (stereo not drawn) [UPCDC-10205, 3-(3-(4-chlorophenyl)-1H-pyrazole-5-yl)-6-(4-methoxyphenyl)-7-methyl-7H-[1,2,4]triazolo[3,4-b][1,3,4]thiadiazine]",UPCDC-10205 remaining relative to time 0 after 60 min,[1],67%
same,metabolic stability among the four analogues,[2]; mouse liver microsome incubation,metabolically most stable
same,substrate depletion in the initial incubation,"[2]; mouse liver microsomes, NADPH, 90 min",20%
same,IC50,[3],2200 nM
same,concentration in the plasma portion of the RED device,"[4]; average of 4 replicates, 37 °C, 4 hours","1,091 ng/mL"
same,concentration in the saline buffer portion of the RED device,[4]; below the 1 ng/mL assay LLQ,0.2 ng/mL
same,plasma protein binding,[4]; [7],> 99.9%
same,"fraction unbound at 4 h, 1000 ng/mL","[4]; mouse plasma spiked at 1,000 ng/mL, RED, 37 °C, 4 hours, calculated using 0.2 ng/mL",~0.0002
same,"fraction unbound at 4 h, 1000 ng/mL",[4]; [7],< 0.0009
same,AUC(0-t),[5]; [8],1730 ng·h/mL
same,Tmax,[5]; [8],15 min
same,Cmax,"[5]; female, heterozygous Foxn1nu/Foxn1+, mouse, brain, iv, 4 mg/kg, mice, IV 4 mg/kg in 10% Solutol HS, brain",1640 ng/mL
same,AUC(0-t),[5]; [9],30 ng·h/mL
same,Tmax,[5]; [9],60 min
same,Cmax,"[5]; female, heterozygous Foxn1nu/Foxn1+, mouse, brain, po, 4 mg/kg, mice, PO 4 mg/kg in 10% Solutol HS, brain",15.4 ng/mL
same,AUC(0-t),[5]; [10],33.4 ng·h/mL
same,Tmax,[5]; [10],5 min
same,Cmax,"[5]; female, heterozygous Foxn1nu/Foxn1+, mouse, brain, po, 30 mg/kg, mice, PO 30 mg/kg suspension in 1% CMC, brain",49 ng/mL
same,AUC(0-t),[5]; [11],3240 ng·h/mL
same,Tmax,[5]; [11],5 min
same,Cmax,"[5]; female, heterozygous Foxn1nu/Foxn1+, mouse, kidney, iv, 4 mg/kg, mice, IV 4 mg/kg in 10% Solutol HS, kidney",4620 ng/mL
same,AUC(0-t),[5]; [12],428 ng·h/mL
same,Tmax,[5]; [12],30 min
same,Cmax,"[5]; female, heterozygous Foxn1nu/Foxn1+, mouse, kidney, po, 4 mg/kg, mice, PO 4 mg/kg in 10% Solutol HS, kidney",308 ng/mL
same,AUC(0-t),[5]; [13],272 ng·h/mL
same,Tmax,[5]; [13],5 min
same,Cmax,"[5]; female, heterozygous Foxn1nu/Foxn1+, mouse, kidney, po, 30 mg/kg, mice, PO 30 mg/kg suspension in 1% CMC, kidney",404 ng/mL
same,AUC(0-t),[5]; [14],1470 ng·h/mL
same,Tmax,[5]; [14],30 min
same,Cmax,"[5]; female, heterozygous Foxn1nu/Foxn1+, mouse, liver, iv, 4 mg/kg, mice, IV 4 mg/kg in 10% Solutol HS, liver",2780 ng/mL
same,AUC(0-t),[5]; [15],300 ng·h/mL
same,Tmax,[5]; [15],5 min
same,Cmax,"[5]; female, heterozygous Foxn1nu/Foxn1+, mouse, liver, po, 4 mg/kg, mice, PO 4 mg/kg in 10% Solutol HS, liver",220 ng/mL
same,AUC(0-t),[5]; [16],542 ng·h/mL
same,Tmax,[5]; [16],5 min
same,Cmax,"[5]; female, heterozygous Foxn1nu/Foxn1+, mouse, liver, po, 30 mg/kg, mice, PO 30 mg/kg suspension in 1% CMC, liver",564 ng/mL
same,AUC(0-t),[5]; [17],2680 ng·h/mL
same,Tmax,[5]; [17],5 min
same,Cmax,"[5]; female, heterozygous Foxn1nu/Foxn1+, mouse, lung, iv, 4 mg/kg, mice, IV 4 mg/kg in 10% Solutol HS, lung",4490 ng/mL
same,AUC(0-t),[5]; [18],630 ng·h/mL
same,Tmax,[5]; [18],4.98 min
same,Cmax,"[5]; female, heterozygous Foxn1nu/Foxn1+, mouse, lung, po, 4 mg/kg, mice, PO 4 mg/kg in 10% Solutol HS, lung",414 ng/mL
same,AUC(0-t),[5]; [19],186 ng·h/mL
same,Tmax,[5]; [19],5 min
same,Cmax,"[5]; female, heterozygous Foxn1nu/Foxn1+, mouse, lung, po, 30 mg/kg, mice, PO 30 mg/kg suspension in 1% CMC, lung",331 ng/mL
same,AUC(0-t),[5]; [20],1630 ng·h/mL
same,Tmax,[5]; [20],15 min
same,Cmax,"[5]; female, heterozygous Foxn1nu/Foxn1+, mouse, muscle, iv, 4 mg/kg, mice, IV 4 mg/kg in 10% Solutol HS, muscle",1900 ng/mL
same,Cmax,"[5]; female, heterozygous Foxn1nu/Foxn1+, mouse, muscle, po, 4 mg/kg, mice, PO 4 mg/kg in 10% Solutol HS, muscle",51.2 ng/mL
same,AUC(0-t),[5]; [21],140 ng·h/mL
same,Tmax,[5]; [21],5 min
same,Cmax,"[5]; female, heterozygous Foxn1nu/Foxn1+, mouse, muscle, po, 30 mg/kg, mice, PO 30 mg/kg suspension in 1% CMC, muscle",189 ng/mL
same,AUC(0-inf),[5]; [22],1020 ng·h/mL
same,AUC(0-t),[5]; [22],1020 ng·h/mL
same,Tmax,[5]; [22],5 min
same,half-life,[5]; [22],36 min
same,Cmax,"[5]; female, heterozygous Foxn1nu/Foxn1+, mouse, plasma, iv, 4 mg/kg, mice, IV 4 mg/kg in 10% Solutol HS, plasma",1710 ng/mL
same,Vd,"[5]; female, heterozygous Foxn1nu/Foxn1+, mouse, plasma, iv, 4 mg/kg, Vd, mice, IV 4 mg/kg, plasma",3.4 L/kg
same,Vd,"[5]; female, heterozygous Foxn1nu/Foxn1+, mouse, plasma, iv, 4 mg/kg, Vss, mice, IV 4 mg/kg, plasma",2 L/kg
same,clearance,"[5]; female, heterozygous Foxn1nu/Foxn1+, mouse, plasma, iv, 4 mg/kg, clearance, mice, IV 4 mg/kg, plasma",65.2 mL/min/kg
same,bioavailability,"[5]; female, heterozygous Foxn1nu/Foxn1+, mouse, plasma, oral, 30 mg/kg",0.3%
same,AUC(0-t),[5]; [23],52.1 ng·h/mL
same,Tmax,[5]; [23],30 min
same,half-life,[5]; [23],48 min
same,Cmax,"[5]; female, heterozygous Foxn1nu/Foxn1+, mouse, plasma, po, 4 mg/kg, mice, PO 4 mg/kg in 10% Solutol HS, plasma",35 ng/mL
same,AUC(0-t),[5]; [24],25.7 ng·h/mL
same,Tmax,[5]; [24],60 min
same,half-life,[5]; [24],204 min
same,Cmax,"[5]; female, heterozygous Foxn1nu/Foxn1+, mouse, plasma, po, 30 mg/kg, mice, PO 30 mg/kg suspension in 1% CMC, plasma",6.7 ng/mL
same,AUC(0-t),[5]; [25],556 ng·h/mL
same,Tmax,[5]; [25],5 min
same,Cmax,"[5]; female, heterozygous Foxn1nu/Foxn1+, mouse, red blood cells (RBC), iv, 4 mg/kg, mice, IV 4 mg/kg in 10% Solutol HS, RBC",980 ng/mL
same,Cmax,"[5]; female, heterozygous Foxn1nu/Foxn1+, mouse, red blood cells (RBC), po, 4 mg/kg, mice, PO 4 mg/kg in 10% Solutol HS, RBC",16 ng/mL
same,AUC(0-t),[5]; [26],23.5 ng·h/mL
same,Tmax,[5]; [26],30 min
same,AUC(0-t),[5]; [27],91.4 ng·h/mL
same,Tmax,[5]; [27],60 min
same,level in pooled urine as % of the total amount administered,"[5]; mice, IV 4 mg/kg, 0-6 h collection",0.0011%
same,level in pooled urine as % of the total amount administered,"[5]; mice, IV 4 mg/kg, 6-24 h collection",0.0010%
same,clearance,"[5]; mice, IV 4 mg/kg, plasma, 4 mg/kg",65 mL/min/kg
same,peak plasma concentration after IV dosing,"[5]; mice, IV 4 mg/kg, 4 mg/kg",1.7 µg/mL and 4.0 µM
same,plasma level by the 6 h time point,"[5]; mice, IV 4 mg/kg, LLQ 1 ng/mL",below the lower limit of quantitation
same,"%F (oral bioavailability, using AUC0-t)","[5]; mice, PO 4 mg/kg in 10% Solutol HS vs IV 4 mg/kg, plasma, 4 mg/kg",5.1%
same,level in pooled urine as % of the total dose,"[5]; mice, PO 4 mg/kg, 0-6 h",0.0077%
same,urine concentration,"[5]; mice, PO 4 mg/kg, 6-24 h",below the LLQ
same,time of Cmax after administration,"[5]; mice, PO 4 mg/kg, plasma",0.5 h
same,plasma concentrations after the 2 h time point,"[5]; mice, PO 4 mg/kg, LLQ 1 ng/mL",below the LLQ
same,time of Cmax after administration,"[5]; mice, PO 30 mg/kg in 1% CMC suspension, plasma",1.0 h
same,urine concentration,"[5]; mice, PO 30 mg/kg in 1% CMC, all urine samples",below the LLQ
same,amount excreted in urine,"[5]; mice, renal excretion",< 0.1 % of dose
same,tissue distribution,"[5]; mice, tissue levels compared with plasma",extensive tissue distribution
same,stability in plasma during sample preparation,"[6]; QCM (30 ng/mL), 4 h at room temperature",100.8%
same,recovery at 30 ng/mL,[6]; mouse,112%
